Screens: PubChem BioAssay, several laboratories
An excerpt weighted towards active compounds, which were near 1.6% of everything screened.
TCR CD3 inh = human TCR-CD3 binding inhibition | actives 0.37% (n = 360,000) | inhibition, % at 9.4 µM | TAMRA-labeled TCR probe fluorescence, biochemical; in the data active means inhibition above about 19%;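 further: recombinant mutant TCR 2C K166C tagged with TAMRA read by polarization; 0% = receptor in buffer alone and 100% = receptor with positive control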
PABP FP inh = blocks human PABP binding to poly(A) RNA; P11940; fluorescence polarization; calls only at 35 µM; actives 1% (n = 290,000);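 further: calls also rest on retests at 20 µM and on dose response follow-up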
Target sequence (P11940 whole entry, looked up): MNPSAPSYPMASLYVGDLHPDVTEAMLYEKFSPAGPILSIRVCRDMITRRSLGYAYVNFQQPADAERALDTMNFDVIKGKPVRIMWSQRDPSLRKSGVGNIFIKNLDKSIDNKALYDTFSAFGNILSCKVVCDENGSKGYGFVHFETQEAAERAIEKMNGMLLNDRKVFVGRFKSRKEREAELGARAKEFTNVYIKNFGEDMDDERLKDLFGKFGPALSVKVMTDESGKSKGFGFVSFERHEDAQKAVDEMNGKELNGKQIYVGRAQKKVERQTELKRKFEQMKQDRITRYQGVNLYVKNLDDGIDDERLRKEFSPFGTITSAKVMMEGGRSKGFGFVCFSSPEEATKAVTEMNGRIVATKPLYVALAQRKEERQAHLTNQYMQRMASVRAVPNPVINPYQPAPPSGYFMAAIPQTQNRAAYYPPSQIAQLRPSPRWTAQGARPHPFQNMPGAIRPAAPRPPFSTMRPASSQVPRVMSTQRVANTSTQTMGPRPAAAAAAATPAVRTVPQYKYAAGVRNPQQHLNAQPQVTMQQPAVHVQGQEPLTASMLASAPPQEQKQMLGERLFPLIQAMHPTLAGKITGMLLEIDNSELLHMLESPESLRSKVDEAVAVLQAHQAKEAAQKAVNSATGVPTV
RBBP9 inh = human RBBP9 hydrolase inhibition; O75884; recombinant RBBP9, FP-Rh probe fluorescence polarization; inhibition, % at 7.94 µM; actives 0.2% (n = 220,000);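 active means inhibition above the campaign mean of all tested compounds plus 3 SD, cut at about 14% in these data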;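 further: plate controls were DMSO wells with RBBP9 for no effect and wells lacking RBBP9 protein for full effect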
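System: RBBP9 protein | Quantity: 2.5 µM RBBP9 dispensing solution, before mixing | Reagent: FP-Rh probe, 375 nM dispensing solution | Timing: Enzyme-compound preincubation 30 min, then probe labeling 45 min, 25 °C | Measured by: Fluorescence polarization | Read-out: % inhibition | Replication: One well per compound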
eIF4H FP inh = inhibitors of RNA binding by human eIF4H | eIF4H fluorescence polarization binding assay | inhibition, % at 35 µM | actives 0.94% (n = 290,000);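 further: calls also rest on retests at 20 µM and on dose response follow-up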
PABP1 MLLE inh = blocks PAM2 peptide binding to the PABP1 MLLE domain; P11940; GST-MLLE / FITC-PAM2 fluorescence polarization; inhibition, % at 20 µM; actives 0.36% (n = 360,000); AID 588489; in the data active means inhibition above about 35%, passing the limit was not always enough;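 further: plate controls were DMSO wells with GST-MLLE for no effect and wells lacking GST-MLLE protein for full effect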
* marks the source's active call; other numbers are inactive results; i = inactive; ? = inconclusive; / = no result given; + = active, no number. Unless noted, how the calls were made is not given here.

SMILES | TCR CD3 inh | PABP FP inh | RBBP9 inh | eIF4H FP inh | PABP1 MLLE inh
CCCCNC(=S)N(C)/N=C/c1c(F)c(F)c(F)c(F)c1F | 1 | i | -4 | -5 | -16
COc1cc(/C=C2/NC(=O)N(Cc3ccccc3F)C2=O)ccc1O | 6 | i | -3 | -13 | -5
Cc1cc(C(=O)OCC(=O)N2CC(=O)Nc3ccccc32)c(C)n1-c1ccccc1 | 3 | + | -2 | 3.7* | 4
Cc1c(C(=O)O)cccc1-c1ccc(/C=C2\SC(=O)NC2=O)o1 | -2 | + | / | 54* | -6
O=[N+]([O-])c1ccccc1SN(Cc1ccccc1)c1ccccn1 | 7 | + | 1 | 58* | 8
Cc1ccc(OCCC(=O)O)cc1 | 2 | + | -2 | ? | 1
O=C(NCC1CCCO1)c1cc2nc(-c3ccco3)cc(C(F)(F)Cl)n2n1 (stereo not given) | -5 | + | / | 83* | 8
Cc1c(N2C(=O)/C(=C3\C(=O)N(CC(=O)O)c4ccccc43)SC2=S)c(=O)n(-c2ccccc2)n1C | 5 | i | -1 | 1 | 52*
c1ccc2c(c1)nnn2Cc1nnc2sc(-c3ccc4c(c3)OCCO4)nn12 | 5 | i | -4 | -5 | 41*
O=C(c1cc2cc([N+](=O)[O-])ccc2oc1=O)n1cccn1 | 6 | + | 2 | 98 | 0
Cc1ccc(NC(=S)N/N=C2/CCCCc3ccccc32)cc1 | -11 | i | -4 | 18 | 42*
COc1ccc(C(=O)Cn2nnc(-c3ccccc3NC(=O)C3CCCCC3)n2)cc1 | 2 | + | -6 | 23 | -40
CCc1nc2ccc(C(=O)N3CCN(c4ccccc4)CC3)cc2nc1CC | 4 | i | / | -9 | -11
CCOc1ccc(-c2csc(NNC3=NCCCCC3)n2)cc1 | -7 | i | 3 | 15 | 37*
COC(=O)CNC(c1ccccc1)c1cc(Br)ccc1NC(C)=O (stereo not given) | 5 | i | -7 | -3 | 12
CCOC(=O)CNc1c(-c2ccccc2)nc2ccc(Cl)cn12 | 0 | i | 0 | -10 | -5
O=C(CCN1C(=O)/C(=C\C=C\c2ccccc2)SC1=S)Nc1ccc(C(=O)O)cc1 | -11 | + | / | 68* | -10
CCC(c1nnnn1Cc1ccco1)N(Cc1cc2cc(C)cc(C)c2[nH]c1=O)CC1CCCO1 (stereo not given) | 3 | i | -5 | 20* | 1
COCCn1c(SCC(=O)c2c(N)n(C)c(=O)n(C)c2=O)nc2ccccc21 | 12 | + | -7 | 3.0* | -1
C[C@@H]1CN([C@@H](C)CO)C(=O)c2cc(Br)cnc2O[C@@H]1CN(C)Cc1ccccn1 | 2 | / | / | / | /
Cc1cccc(Cl)c1NC(=O)NCCCN1CCOCC1 | 4 | / | / | / | /
N#C/C(=C\c1ccc(Sc2ccc(Cl)cc2)o1)c1nc2ccccc2[nH]1 | 5 | + | -10 | 58* | -45
Cc1cc2ncn(C(=O)c3cc(-c4ccccc4)nc4ccccc34)c2cc1C | 0 | + | -7 | + | 11
COC(=O)c1cc(=O)n(Cc2ccco2)c(=Nc2ccccc2)s1 | 3 | / | / | / | /
C[C@]12Cc3ccccc3C1CC1=N[C@@H](c3ccc(C(F)(F)F)cc3)O[C@@]13C[C@@H]2C(=O)N3C1CCN(Cc2ccccc2)CC1 (stereo not given in full) | -2 | / | / | / | /
SMILES | TCR CD3 inh | PABP FP inh | RBBP9 inh | eIF4H FP inh | PABP1 MLLE inh
O=C(c1ccco1)N1CCN(C(=O)c2cc(-c3ccccn3)nc3ccc(Cl)cc23)CC1 | 5 | i | -6 | 100* | -1
O=c1c2ccccc2nc(-c2ccco2)n1/N=C/c1ccccc1O | 2 | i | -10 | 6 | 5
NC(=O)SCC(=O)Nc1ccc(Cl)c(Cl)c1 | 2 | i | -24 | 6 | 41*
CCCCN1/C(=C/c2cccc[n+]2C)Sc2cc(NC(C)=O)ccc21 | -1 | + | / | 0 | -142
Cc1cc(-c2onc(C)c2C(=O)N/N=C/c2ccccc2)no1 | 5 | i | -4 | -4 | -5
Oc1ccc(C=Nc2ccccc2-c2nc3ccccc3[nH]2)c(O)c1 | 6 | i | -8 | 3 | -8
Cc1cc(C)n2cc(CSc3nnc(N)s3)nc2n1 | -6 | i | 2 | -4 | 40*
O=c1c2ccccc2nc(COc2ccccc2)n1/N=C/c1c[nH]c2ccccc12 | 4 | i | -6 | -1 | -4
COc1ccc(/C=N/NC(=O)c2nn(-c3ccccc3)c(=O)c3c(N)scc23)cc1 | 7 | i | -6 | 71* | 16
CCn1c(SCC(=O)Nc2nccs2)nnc1-c1ccc(C)cc1 | 6 | i | -7 | -6 | -19
Nc1cc(N)cc(-c2nc3ccccc3o2)c1 | 0 | / | / | / | 2
COc1ccc(NS(=O)(=O)c2cc(NC(=O)CCSc3ccccc3)ccc2OC)cc1 | 3 | + | -11 | 5.3* | 6
COc1cccc(C(=O)N[C@@H](Cc2cccnc2)C(=O)N2CCC[C@H]2C(=O)NC2CCCC2)c1 | 3 | / | / | / | /
C/C(=N\NC(N)=O)c1ccccc1 | 0 | i | 1 | -2 | 10
CCOC(=O)C1=C(Nc2ccc(Br)cc2)C(=O)N(CC)C1 | -5 | / | / | / | /
CCOC(=O)C(=O)N/N=C/c1ccco1 | -4 | + | -3 | 94* | -6
COc1ccc(Nc2nc(N)nc(CSc3nnc(N)s3)n2)cc1 | -3 | i | -4 | 5 | 1
Oc1ccccc1C1Nc2cccc3cccc(c23)N1 | 2 | + | -1 | 95* | 0
CC(C)c1nc(SCC(=O)Nc2ccc(N3CCOCC3)cc2)c2ccccc2n1 | -6 | i | -10 | -1 | 45*
Cc1ccc2nc(-c3cccc(Cl)c3)c(Cc3ccsc3)n2c1 | -7 | / | / | / | /
COc1ccc(N(CC(=O)NCc2ccco2)S(=O)(=O)c2ccc(C)cc2)cc1OC | 3 | i | / | -1 | -5
Cc1cc(C(=O)COc2cccc3cccnc23)c(C)n1C | 11 | i | 3 | 109 | 125
O=C(COc1cc(Cl)ccc1Cl)Nc1ccc2c(c1)CCC2 | -8 | + | -9 | 64* | -12
Cc1ccc(C(=O)N/C(=C/c2ccco2)C(=O)OCN2C(=O)c3ccccc3C2=O)cc1 | 1 | i | -5 | 79* | 9
CCOc1ccc(C(=O)N/N=C/c2ccc(-c3ccc(S(=O)(=O)Nc4ncccn4)cc3)o2)cc1 | 9 | + | 1 | 69* | -1
CCOc1cc(C2Nc3cccc4cccc(c34)N2)ccc1O | / | i | -1 | 47 | 6
Cc1sc2nc(CSCC(=O)N(CCC#N)c3ccccc3)[nH]c(=O)c2c1C | 20* | i | -6 | 41 | -38
CCCCNc1cccc2c1S(=O)(=O)N[C@H](C)CO2 | 3 | / | / | / | /
COc1ccc(-n2c(C)cc(/C=C/c3nc(O)c([N+](=O)[O-])c(=O)[nH]3)c2C)cc1 | 6 | i | -5 | 46 | 6
